Sampled rows, rich in hits. Any-hit rate of the full collection: about 1.9%.
CFTR F508del cor: CFTR F508del correction in bronchial cells | CFBE cells, YFP halide quenching; stimulated with forskolin plus potentiator P3; % fluorescence drop versus neutral controls | activity (quench increase), % at 7.58 µM | actives 0.36% (n = 350,000);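 active = mean added fluorescence quench of at least 8% versus neutral control, with both replicates also reaching 8%; inconclusive = only one of the mean or replicate conditions met; inactive = mean below 8% and not both replicates reaching 8%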;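 note: cells transiently co-express mutant CFTR-F508del with the halide-sensitive YFP; corrector assay measuring rescue of mutant channel to the surface after 24 h compound exposure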
Cneo AK release: Cryptococcus neoformans lysis via adenylate kinase release | AID 651654 | lysis activity, % at 15 µM | actives 0.2% (n = 360,000) | C. neoformans lysis, adenylate kinase release luminescence, 4 h; normalised: neutral wells 0, clomiphene wells 100;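 active = mean lysis activity across replicates of at least 80%, whatever share of replicates individually reach that level; inactive = mean lysis activity below 80%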
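Material – Cryptococcus neoformans yeast cells · Quantity – 5 × 10^6 yeast cells/mL · Buffer or medium – YPD medium · Compound – single dose · Timing – 4 h static compound exposure, 37 °C, read 1 h post-reagent · Signal – adenylate kinase release luminescence · Read-out basis – lysis from increased AK signal · Benchmarks – Clomiphene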
DENV2 CPE rescue: DENV2-induced cell death inhibition; actives 1.7% (n = 350,000); AID 651640; CPE inhibition, % at 9.99 µM; DENV2-infected cells, cytopathic effect rescue, plate reader; in the data active = CPE inhibition above about 20%, passing the limit was not always enough; inconclusive = no clear call, values can overlap the other calls; tested in BHK-21 cells;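 note: 0% = median of neutral control wells and 100% = median of positive control wells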
FN deposit inh: fibronectin deposition inhibition; inhibition, % at 12.6 µM; AH1F fibroblasts, Alexa488-fibronectin deposition fluorescence, overnight; actives 0.086% (n = 350,000);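 active = mean inhibition across replicates of 30% or more, regardless of how many single replicates reach that level; inconclusive = mean under 30% yet at least half of replicates reach 30%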;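 note: positive control wells lacked labelled fibronectin entirely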
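Material – AH1F fibroblast monolayer, labelled fibronectin deposition · Reagent – labelled fibronectin 24 nM · Timing – 1 h adhesion, overnight exposure · Measured by – fluorescence at 485 nm excitation, 525 nm emission · Read-out – inhibition of fibronectin deposition signal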
XiGFP reactiv: reactivates the inactive X chromosome in mouse fibroblasts | XiGFP mouse fibroblasts, % GFP-positive cells imaging, 3 d; cells co-treated with 5-aza-dC sensitizer; scaled so ellipticine positive control = 100% | activation, % at 7.58 µM | actives 0.055% (n = 360,000);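 active = mean normalized replicate activation at least 10% and every replicate at or above 10%; inconclusive = only one of the two criteria met; inactive = mean below 10% and not all replicates reach 10%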;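 note: 0% = median of on-plate neutral control wells and 100% = ellipticine 6 µM median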
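Material: SV40-immortalized XiGFP fibroblast cells, line 68-5-11 | Buffer or medium: DMEM containing 5-aza-dC | Dosing: One concentration, pinned | Times: 3 d treatment, 15 min room-temperature fixation | Controls: Ellipticine 6 µM positive control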
PGC1a acetyl inh: modulators of PGC1a acetylation; U2OS PGC1a acetylation, AlphaScreen anti-acetyl-lysine; with virally co-expressed GCN5 acetyltransferase; inhibition, % at 15.6 µM; actives 0.17% (n = 350,000); AID 651687;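 active = every replicate shows inhibition of at least 40%; inconclusive = mean inhibition at least 40% but some replicate below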;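 note: 0% = neutral control wells and 100% = positive control wells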
* hit, by the source's call; ? = inconclusive; · = no result shown.

SMILES	CFTR F508del cor	Cneo AK release	DENV2 CPE rescue	FN deposit inh	XiGFP reactiv	PGC1a acetyl inh
CCN(C[C@H]1N[C@@](CC)(C(=O)OC)[C@H]2C(=O)N(C)C(=O)[C@@H]12)S(=O)(=O)c1ccc(OC)cc1	1	-2	26*	-4	0	1
CCN(CC)CCNc1ccc(CO)c2oc3cc(Cl)ccc3c(=O)c12	9.0*	1	64*	3	0	7
CCCCCCCCN1C(=O)[C@H](CC(=O)NCc2ccccc2)C[C@@]2(C(=O)OC)CC(C)(C)CC=C12	-2	·	-3	8	1	·
CC(C)NC(=O)N(C)C[C@@H]1Oc2cc(C#C[C@@H](C)O)ccc2S(=O)(=O)N([C@@H](C)CO)C[C@H]1C	-1	1	?	5	-1	8
Cc1ccc(CN2CC(=O)N3[C@@H](CO)[C@H](c4ccc(-c5cccnc5)cc4)[C@@H]3C2)cc1	-1	·	4	·	0	-5
O=C(C1CC1)N1CC(=O)N2[C@H](C1)[C@@H](c1ccc(-c3ccccc3F)cc1)[C@@H]2CO	-1	·	-8	6	0	-2
C[C@H]1CN([C@@H](C)CO)C(=O)c2cc(-c3cccnc3)cnc2O[C@@H]1CN(C)Cc1ccccc1	-1	·	·	-2	-1	1
COC(=O)CCC(=O)OC1(C)C(=O)C=C2C=C(C3CC3)N(CCCCO)C=C2C1=O (stereo not drawn)	0	-2	-9	5	0	·
O=C(NCCCC1CCCC1)C1CCC(=O)N(Cc2cccc(C(F)(F)F)c2)C1 (stereo not drawn)	-1	2	26*	·	0	-14
C[C@@H]1CN([C@H](C)CO)C(=O)c2cc(NS(=O)(=O)c3cn(C)cn3)ccc2O[C@@H](C)CCCCO[C@@H]1CN(C)C(=O)C1CCCCC1	0	1	2	·	0	-16
C[C@@H]1CN([C@@H](C)CO)C(=O)c2cc(NC(=O)CCCCCC(=O)Nc3ccccc3N)ccc2O[C@H]1CN(C)Cc1ccncc1	0	·	41*	·	0	-3
C[C@H](NC(=O)[C@H]1[C@H](CO)[C@H]2Cn3c(ccc(C4=CCCCC4)c3=O)[C@@H]1N2)c1ccccc1	-2	0	6	·	0	-2
Cc1ccccc1S(=O)(=O)N1CC[C@@H]2[C@H](CO)Nc3ccc(C#Cc4ccccc4)cc3[C@@H]21	-1	20	?	-10	0	-8
O=C(c1ccccn1)N1CC(=O)N2[C@H](C1)[C@H](c1ccc(C#CCc3ccccc3)cc1)[C@@H]2CO	5	·	54*	·	1	-9
COc1cccc(CNC(=O)C[C@H]2CC[C@H](NC(=O)C3CCOCC3)[C@H](CO)O2)c1	0	1	2	-7	0	-1
Cc1noc(C)c1S(=O)(=O)Nc1ccc2c(c1)C(=O)N([C@@H](C)CO)C[C@H](C)[C@H](CN(C)C(=O)NC(C)C)OCCCC[C@H](C)O2	-1	-4	-8	-3	0	17
O=C(Cc1ccc(Br)cc1)NCc1ccccc1	20*	-1	-6	-9	0	·
Cc1cccc(N(Cc2cc(=O)[nH]c3ccccc23)C(=O)CCl)c1	2	·	8	-7	0	·
O=C(/C=C/c1cccnc1)/C=C/c1cccnc1	-5	-4	-5	5	0	81*
Cc1ccc(SCCN2CCC(NC(=O)OCc3ccccc3)CCC2=O)cc1 (stereo not drawn)	4	1	32*	0	0	-12
C[C@H](CO)N1C[C@H](C)[C@H](CN(C)Cc2ccc(C(=O)O)cc2)OCCCC[C@H](C)Oc2ccc(NC(=O)CCCN(C)C)cc2C1=O	0	52	30*	·	0	2
O=C1c2ccccc2C(=O)N1CC(=O)N1c2ccccc2Sc2ccc(C(F)(F)F)cc21	1	4	35*	1	0	13
Cc1nnc(SCC(=O)N(C2CCCCC2)C2CCS(=O)(=O)C2)n1N (stereo not drawn)	0	6	35*	·	0	·
COc1ccc(NC(=O)Nc2cccc3c2O[C@@H](CN(C)S(=O)(=O)c2cn(C)cn2)[C@@H](C)CN([C@@H](C)CO)C3=O)cc1	0	-12	-4	·	0	0
CC(C)C#Cc1ccc2c(c1)O[C@@H](CN(C)Cc1ccccc1)[C@@H](C)CN([C@@H](C)CO)S2(=O)=O	6	12	2	-16	-1	99*
N#C[C@H]1[C@@H](c2ccccc2C2=CCCCC2)[C@H](CO)N1C(=O)Cc1ccncc1	2	·	-2	-6	0	·
